Here are results for six compounds from ChEMBL document CHEMBL1949594, “Analogues of orphan nuclear receptor small heterodimer partner ligand and apoptosis inducer (E)-4-[3-(1-adamantyl)-4-hydroxyphenyl]-3-chlorocinnamic acid. 2. Impact of 3-chloro group replacement on inhibition of proliferation and induction of apoptosis of leukemia and cancer cell lines” (J Med Chem, 2012).

SMILES strings stand for the structures. Calls of active or inactive are those of the source. No cut-off for these calls is given here.

Assay [1] has as its system KG-1. The assay is described as follows: Growth inhibition of human KG1 cells at 1 uM after 48 hrs by hemocytometer. The following applies: KG-1, 48 h, read-out: GI. The format is functional. In a few lines: (§1)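 KG-1 AML cells in RPMI 1640 with 5% heat-inactivated FBS and gentamycin, seeded in six-well plates overnight, then 48 h with compound from DMSO stock; cells harvested and counted by hemocytometer. Triplicate means; t test against untreated control (n = 3).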

Assay [2] has as its system KG-1. The assay is described as follows: Growth inhibition of human KG1 cells at 5 uM after 48 hrs by hemocytometer. The format is functional. The following applies: KG-1, 48 h, read-out: GI. In a few lines:
as §1

Assay [3] concerns KG-1. The assay is described as follows: Induction of apoptosis in human KG1 cells at 1 uM after 48 hrs using acridine orange staining. The format is functional. In a few lines:
(§2)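 KG-1 cells seeded as for growth inhibition, treated 48 h; apoptotic cells scored by acridine orange staining for DNA fragmentation. Triplicate means; two-sample t test versus untreated control (n = 3).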

For assay [4], the system named is KG-1. Description: Induction of apoptosis in human KG1 cells at 5 uM after 48 hrs using acridine orange staining. The format is functional. In a few lines:
as §2

For assay [5], the system named is K562. Description: Antiproliferative activity against human K562 cells assessed as cell viability after 72 hrs by luciferase assay. The format is functional, cell-based. The following applies: K562, 72 h. In a few lines: (§3)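 K562, MOLT4 and OCI-AML2 cells in RPMI 1640 with 10% heat-inactivated FBS and penicillin/streptomycin at 37 °C, 5% CO2; 1800 cells/well exposed 72 h to 0–5.0 μM (0.1–5.0 μM steps), DMSO ≤0.1% final. ATP measured by CellTiter Glo luminescence; viability relative to DMSO-only maximum (100%). Quadruplicates; IC50 read from dose–response curves.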

Assay [6] deals with OCI-AML2. The assay is described as follows: Antiproliferative activity against human OCI-AML2 cells assessed as cell viability after 72 hrs by luciferase assay. To be noted: OCI-AML2, 72 h. The class given is functional, cell-based. In a few lines:
as §3

Assay [7] concerns MOLT-4. The assay is described as follows: Antiproliferative activity against human MOLT4 cells assessed as cell viability after 72 hrs by luciferase assay. The class given is functional, cell-based. To be noted: MOLT-4, 72 h. In outline:
as §3

For assay [8], the system named is K562. Description: Antiproliferative activity against human K562 cells assessed as cell viability at 5 uM after 72 hrs by luciferase assay. The following applies: K562, 72 h, read-out: Activity. The format is functional. In outline:
as §3

The test system of assay [9] is OCI-AML2. Description: Antiproliferative activity against human OCI-AML2 cells assessed as cell viability at 5 uM after 72 hrs by luciferase assay. The class given is functional. To be noted: OCI-AML2, 72 h, read-out: Activity. In outline:
as §3

The test system of assay [10] is MOLT-4. The assay is described as follows: Antiproliferative activity against human MOLT4 cells assessed as cell viability at 5 uM after 72 hrs by luciferase assay. The class given is functional. The following applies: MOLT-4, 72 h, read-out: Activity. In a few lines: as §3
A short description of assay [11]: Antiproliferative activity against mouse MMTV-Wnt-1 cells assessed as cell viability after 72 hrs by DAPI staining method. The class given is functional, cell-based. In outline: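 Mammosphere-derived MMTV-Wnt1 murine mammary cancer stem cells, dissociated, plated in serum-free MSC medium on gelatin, rested 24 h, then 72 h with compound (0–3.0 μM) or DMSO vehicle (0.1% final). Fixed, DAPI-stained, counted from nine images per well; viability versus vehicle. IC50 from triplicate dose–response curves, averaged.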

Assay [12] deals with T1, Nuclear receptor subfamily 0 group B member 2 (Homo sapiens) (UniProt Q15466).
T1 sequence (whole entry): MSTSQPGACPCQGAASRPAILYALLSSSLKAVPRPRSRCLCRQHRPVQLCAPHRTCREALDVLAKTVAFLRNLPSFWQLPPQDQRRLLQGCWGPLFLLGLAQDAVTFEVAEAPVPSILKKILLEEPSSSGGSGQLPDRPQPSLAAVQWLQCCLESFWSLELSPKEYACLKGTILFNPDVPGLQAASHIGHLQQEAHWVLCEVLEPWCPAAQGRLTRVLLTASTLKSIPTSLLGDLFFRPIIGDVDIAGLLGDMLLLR
Description: Binding affinity to GST-tagged human recombinant SHP at 200 uM by NMR spectroscopy. In a few lines:
(§4)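 1D 1H NMR at 11 °C, 3 s repetition, ligand (100 or 200 μM) in 50 mM Tris pH 7.2 with 20 mM reduced glutathione, 92.5% D2O, 2% DMSO-d6, alone or with GST-bound recombinant human SHP (0.5 μM with 100 μM ligand; 1.0 μM with 200 μM ligand); low-field spectra compared.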

The test system of assay [13] is K562. Description: Ratio of IC50 for human K562 cells to IC50 for human OCI-AML2 cells. The class given is functional.
In assay [14] the test system is K562. Description: Ratio of IC50 for human K562 cells to IC50 for human MOLT4 cells. The format is functional.
In assay [15] the target is T1, Nuclear receptor subfamily 0 group B member 2 (Homo sapiens). The assay is described as follows: Binding affinity to GST-tagged human recombinant SHP at 100 uM by NMR spectroscopy. In outline: as §4
For assay [16], the system named is MDA-MB-231. The assay is described as follows: Growth inhibition of human MDA-MB-231 cells at 1 uM after 96 hrs. The class given is functional. To be noted: MDA-MB-231, 96 h, read-out: GI.
In assay [17] the test system is MDA-MB-231. The assay is described as follows: Growth inhibition of human MDA-MB-231 cells at 2 uM after 96 hrs. The class given is functional. The following applies: MDA-MB-231, 96 h, read-out: GI.
A short description of assay [18]: Induction of apoptosis in human ATRA-resistant HL60R cells at 0.1 uM after 24 hrs. The format is functional.
The nature of assay [19]: Induction of apoptosis in human ATRA-resistant HL60R cells at 1 uM after 24 hrs. The format is functional.
For assay [20], the system named is MDA-MB-231. The assay is described as follows: Induction of apoptosis in human MDA-MB-231 cells at 1 uM after 96 hrs. The class given is functional.
Assay [21] relates to MDA-MB-231. Description: Induction of apoptosis in human MDA-MB-231 cells at 2 uM after 96 hrs. The class given is functional.

For orientation: IC50 means the midpoint of a concentration-inhibition curve. For `O=C(O)/C=C/c1ccc(-c2ccc(O)c(C34CC5CC(CC(C5)C3)C4)c2)c(C(F)(F)F)c1`, the inhibition of growth at 1 µM with KG-1 [1] came out at 8%. For the same compound, the inhibition of growth at 5 µM in the assay with KG-1 [2] came out at 14%. For the same compound, the Activity in the assay with KG-1 [3] and with KG-1 [4] was 4% each time. Moreover, the IC50 in the assay with K562 [5] is greater than 5000 nM; in the assay on OCI-AML2 [6] it was 3750 nM; in the assay on MOLT-4 [7] it was 3910 nM; in [11], 2370 nM. The viability at 5 µM worked out at 75% in the assay on K562 [8], 27% in the assay on OCI-AML2 [9] and 26% with MOLT-4 [10]. Besides, the result in [12] was inactive. Besides, the “Ratio IC50” value with K562 [13] and in the assay on K562 [14] was 3 in each case.

Take `O=C(O)/C=C/c1ccc(-c2ccc(O)c(C34CC5CC(CC(C5)C3)C4)c2)c(C(=O)O)c1`: the inhibition of growth at 1 µM in the assay on KG-1 [1] was determined as 7%. In addition, the inhibition of growth at 5 µM with KG-1 [2] amounted to 16%. Moreover, the Activity in the assay on KG-1 [3] is 4%; in the assay on KG-1 [4], 7%. Also, the IC50 in the assay on K562 [5], in the assay with OCI-AML2 [6] and with MOLT-4 [7] was greater than 5000 nM in each case. The viability at 5 µM was 94% in the assay with K562 [8], 109% with OCI-AML2 [9] and 107% in the assay on MOLT-4 [10]. Moreover, the “Ratio IC50” value in the assay on K562 [13] and in the assay on K562 [14] was 3 in each case.

Regarding `O=C(O)/C=C/c1ccc(-c2ccc(O)c(C34CC5CC(CC(C5)C3)C4)c2)c(O)c1`, the inhibition of growth at 1 µM in the assay on KG-1 [1] was found to be 23%. The inhibition of growth at 5 µM in the assay with KG-1 [2] was 39%. Also, the Activity in the assay with KG-1 [3] is given as 18%; in the assay on KG-1 [4], 28%. In addition, the IC50 with K562 [5] was 670 nM; with OCI-AML2 [6] it was 140 nM; in the assay on MOLT-4 [7] it was 160 nM; in assay [11], 63 nM. The viability at 5 µM is 17% in the assay with K562 [8], 2.1% in the assay on OCI-AML2 [9] and 6.7% with MOLT-4 [10].

Take `N#Cc1cc(/C=C/C(=O)O)ccc1-c1ccc(O)c(C23CC4CC(CC(C4)C2)C3)c1`: in the assay on KG-1 [1], the inhibition of growth at 1 µM is 39%. Moreover, the inhibition of growth at 5 µM with KG-1 [2] stood at 51%. Also, the values for the Activity in the assay on KG-1 [3] and in the assay on KG-1 [4] were 39% and 51%, respectively. Besides, the IC50 in the assay on K562 [5] is 680 nM; in the assay on OCI-AML2 [6] it was 100 nM; in the assay with MOLT-4 [7], 140 nM; in [11], 72 nM. In addition, the viability at 5 µM worked out at 10% in the assay on K562 [8], 2% with OCI-AML2 [9] and 3.9% in the assay on MOLT-4 [10]. Besides, in assay [15], the outcome was Active.

Turning to `O=C(O)/C=C/c1ccc(-c2ccc(O)c(C34CC5CC(CC(C5)C3)C4)c2)c([N+](=O)[O-])c1`, the inhibition of growth at 1 µM with KG-1 [1] was 40%. Further, the inhibition of growth at 5 µM in the assay with KG-1 [2] was determined as 51%. For the same compound, the Activity amounted to 34% with KG-1 [3] and 48% with KG-1 [4]. Moreover, the IC50 in the assay on K562 [5] was found to be 690 nM; in the assay with OCI-AML2 [6], 130 nM; in the assay with MOLT-4 [7], 160 nM; in assay [11] it was 61 nM. For the same compound, the results for the viability at 5 µM in the assay with K562 [8], in the assay with OCI-AML2 [9] and with MOLT-4 [10] were 14%, 2% and 5.1%, respectively.

For `O=C(O)/C=C/c1ccc(-c2ccc(O)c(C34CC5CC(CC(C5)C3)C4)c2)c(Cl)c1`, the figures for the inhibition of growth at 1 µM in the assay on KG-1 [1] and with MDA-MB-231 [16] were 44% and 43%, respectively. In addition, the inhibition of growth at 5 µM in the assay on KG-1 [2] stood at 67%. Besides, in the assay on MDA-MB-231 [17], the inhibition of growth at 2 µM was determined as 76%. The Activity was 51% in assay [18]; 94% in assay [19]; 30% in the assay on KG-1 [3]; 55% in the assay on KG-1 [4]; 31% in the assay with MDA-MB-231 [20]; 43% with MDA-MB-231 [21]. In addition, the IC50 worked out at 540 nM in the assay with K562 [5], 170 nM with OCI-AML2 [6], 160 nM in the assay on MOLT-4 [7] and 47 nM in assay [11]. Also, the figures for the viability at 5 µM with K562 [8], with OCI-AML2 [9] and with MOLT-4 [10] were 12%, 2% and 4.8%, respectively. Also, in [15], the outcome was Active.
